# High-throughput results: PubChem, several laboratories
# Rows were chosen to be rich in hits. Some 2.2% of all compounds tested hit in one or more screens of this group.
# GPR7 antag: GPR7 receptor antagonists, primary screen, cell-based, fluorescence, single concentration. Neuropeptides B/W receptor type 1 (Homo sapiens), P48145. GPR7-expressing cells, fluorescence antagonist assay. 1.1% of 290,000 active. inhibition, % at 4.4 µM; in the data active = inhibition above about 16%, passing the limit was not always enough;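 also: cells stimulated with the agonist NPW; 0% = agonist with vehicle and 100% = vehicle without agonist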
# Target sequence (P48145 whole entry, looked up): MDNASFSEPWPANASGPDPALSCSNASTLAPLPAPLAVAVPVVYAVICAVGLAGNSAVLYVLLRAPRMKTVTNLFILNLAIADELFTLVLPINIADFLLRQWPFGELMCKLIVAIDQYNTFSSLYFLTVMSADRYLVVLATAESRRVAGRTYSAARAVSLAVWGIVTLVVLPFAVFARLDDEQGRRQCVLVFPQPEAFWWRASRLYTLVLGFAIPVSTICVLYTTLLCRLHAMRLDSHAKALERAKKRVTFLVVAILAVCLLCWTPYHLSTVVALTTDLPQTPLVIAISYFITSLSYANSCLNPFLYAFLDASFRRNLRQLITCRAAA
# GRK2 inh: compounds blocking aptamer binding on GRK2 – biochemical, human GRK2, bead flow cytometry, HTS, primary screen; Beta-adrenergic receptor kinase 1 (Homo sapiens), P25098; FAM-aptamer displacement from GRK2; inhibition of aptamer binding, % at 10 µM; 0.59% of 330,000 active;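 active = inhibition of aptamer binding above 40%, roughly 3 SD of noise, on plates passing a quality check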;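 also: median bead fluorescence of bound FAM aptamer so fluorescent compounds give negative values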
# HCV core dimer: inhibitors of HCV core protein dimerization, primary screen, biochemical, TR-FRET, high-throughput | TR-FRET GST/Flag-core106 dimerization, 1536-well | inhibition, % at 5 µM | 0.33% of 300,000 active;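 active = inhibition above the mean of all tested compounds plus 3 SD, set per screening campaign, cut at about 45% in these data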
#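 System: GST-tagged and Flag-tagged HCV core protein residues 1-106 / Input: core106 proteins, GST 13.5 nM and Flag 17 nM / Buffer or medium: KF-containing HEPES buffer, pH 7.45, DTT, CHAPS, BSA / Probe or stimulus: Eu-anti-GST and XL665-anti-Flag labelled anti-tag antibodies / Schedule: 4 h, 22.5 °C incubation / Technique: TR-FRET 671 and 617 nm emission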
# DAGLB inhibitor: DAGLB lipase inhibitors, primary screen, biochemical, fluorescence, HTS. inhibition, % at 5.17 µM. 0.059% of 340,000 active. HEK293T DAGLB membrane lysate, EnzChek fluorogenic substrate. Diacylglycerol lipase-beta (Homo sapiens), Q8NCG7; in the data active = inhibition above about 34%;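 also: 0% = enzyme with vehicle and 100% = wells lacking enzyme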
# DNA FID counter-1: compounds displacing fluorescent DNA intercalator, primary screen, artefact control for HCV NS3 helicase inhibitor project, biochemical, FID fluorescence. DNA fluorescent intercalator displacement. inhibition, % at 7.9 µM. 0.17% of 290,000 active. AID 1845, 2009;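 also: 0% = vehicle and 100% = reference compound; higher means more ethidium bromide displaced from hairpin DNA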
# NS3 helicase inh: inhibitors of HCV NS3 helicase, primary screen, biochemical, Cy5 molecular beacon fluorescence | 0.56% of 290,000 active | inhibition, % at 10.9 µM | NS3 helicase DNA unwinding;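 active = inhibition above the mean of all tested compounds plus 3 SD, set per campaign, cut at about 35% in these data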;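 also: 0% = DMSO wells and 100% = thioflavine S control wells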
#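 Measured by: Cy5 fluorescence, 0 and 60 min reads / Assay system: NS3 helicase fragment of HCV / Control set: low DMSO, high thioflavine S at 110 µM / Times: 1 h reaction at 25 °C, ATP-initiated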
# NS3 hel confirm: HCV NS3 helicase inhibitors, retest, confirmation, biochemical, Cy5 molecular beacon fluorescence, triplicate; shares compounds with NS3 helicase inh; NS3 helicase DNA unwinding; inhibition, % at 10.9 µM; 31% of 1,600 active; AID 1943, 2009;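 active = inhibition above the mean of all tested compounds plus 3 SD, cutoff set per campaign, cut at about 36% in these data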
# DNA FID counter-2: compounds displacing fluorescent DNA intercalator, artefact control for HCV NS3 helicase inhibitor project, biochemical, FID fluorescence, triplicate; shares compounds with NS3 helicase inh; DNA fluorescent intercalator displacement; inhibition, % at 7.9 µM; 4% of 1,600 active;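 also: 0% = vehicle and 100% = reference compound; higher means more displacement of ethidium bromide from the DNA hairpin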
# Active calls of the source: *; x = no result given. Rule as the data show it, unless noted: active = inhibition above about 37%; inactive = the rest.
SMILES,GPR7 antag,GRK2 inh,HCV core dimer,DAGLB inhibitor,DNA FID counter-1,NS3 helicase inh,NS3 hel confirm,DNA FID counter-2
COc1ccc(NS(=O)(=O)c2cccc(C(=O)NNC(=O)c3ccc(C)o3)c2)cc1,x,0,x,-1,x,x,x,x
Cc1ccc(S(=O)(=O)CC(O)COc2ccc(C#N)cc2)cc1 (stereo unspecified),-9,0,4,1,-6,2,x,x
COc1ccc(-n2nc(C(=O)NCC(=O)NCCCN3CC(C)CC(C)C3)c3ccccc3c2=O)cc1 (stereo unspecified),-10,0,-26,2,9,17,x,x
Cc1ccc(SC(CC(=O)c2ccc(F)cc2)C(=O)O)cc1 (stereo unspecified),-13,0,-10,2,-14,43*,-23,1
C#CCN1C(=O)S/C(=C\c2ccc(-c3ccc(Cl)c(C(=O)O)c3)o2)C1=O,-16,12,-9,-2,-14,40*,56*,-14
Cc1cccc(C(=O)Nc2ccc(C(=O)N/N=C/c3ccc(C)o3)cc2)c1,-4,1,-6,0,-16,41*,-16,-20
CCCCCC/C(C)=C1/SC(=S)NC1=O,-7,0,6,11,-5,40*,12,0
COc1cccc(/C=C2/C(=O)NN(c3ccc(Br)cc3)C2=O)c1O,12,27,x,7,-3,38*,58*,8
COc1ccc(C2NN=C(c3c[nH]c4ccccc34)C2O)cc1 (stereo unspecified),18,0,5,-2,1,-5,x,x
CC(=O)c1sc2ccccc2c1OC(=O)c1ccco1,-7,1,-9,1,-5,45*,4,4
CCN(CC)CCn1cnc2c([nH]c3cccc(OC)c32)c1=O,-17,11,-2,-3,-9,42*,-16,2
COc1ccc(Cc2nnc(NC(=O)c3ccc(F)cc3)s2)cc1OC,-2,0,-9,2,-29,47*,-12,-4
Cc1c(Cl)ccc2c(C(=O)Nc3cc(C(C)(C)C)on3)cc(-c3ccccn3)nc12,-13,2,-40,-2,-9,-5,x,x
COc1cccc(-c2nc(SC)nc3sc(C(=O)NC(C)(C)C)c(N)c23)c1,x,0,-15,-9,x,x,x,x
COc1cc2c(cc1OC)CN(C(=O)c1cccc(S(=O)(=O)N3CCc4ccccc43)c1)CC2,x,3,x,0,x,x,x,x
CC(=O)Oc1c(-c2ccc(Br)o2)oc2ccccc2c1=O,9,2,1,1,-11,0,x,x
O=C1N=c2ccccc2=C1c1sc(Nc2ccc(O)cc2)nc1O,13,x,x,0,7,72*,27,4
COc1cccc(CNn2cnnc2)c1OCc1ccc(F)cc1,24,0,2,-3,-5,-3,x,x
CCOC(=O)CNC(=S)N(CCCN1CCCCCC1)Cc1cccs1,7,0,2,1,9,-4,x,x
CCOC(=O)c1cn(Cc2ccccc2)nc1-c1ccccc1,x,0,0,-7,x,x,x,x
O=C1CN(S(=O)(=O)c2cccc(Cl)c2Cl)c2ccccc2N1,-10,0,-1,4,-8,-2,x,x
Nc1ncnc(N)c1NC(=O)c1cc(Cl)c(OCc2ccccc2)c(Cl)c1,x,x,x,2,x,x,x,x
CCOC(=O)Cn1c(=NC(=O)C2COc3ccccc3O2)sc2cc(S(N)(=O)=O)ccc21 (stereo unspecified),3,1,19,0,-9,56*,7,-26
CCOC(=O)c1ccc2c(c1)C1C=CCC1C(C(=O)O)N2 (stereo unspecified),-4,88*,88*,x,-11,39*,91*,-6
CCOC(=O)C1=C(C)NC(C)=C(C(=O)OC)C1c1ccco1 (stereo unspecified),-10,3,-3,-2,-6,37*,-5,10
SMILES,GPR7 antag,GRK2 inh,HCV core dimer,DAGLB inhibitor,DNA FID counter-1,NS3 helicase inh,NS3 hel confirm,DNA FID counter-2
Cc1ccc(-c2cc(-c3ccco3)c3c(N)c(C(=O)NN)oc3n2)cc1,-8,0,15,-5,-15,42*,4,5
CCCN1CCc2c(sc(NC(=O)CCS(=O)(=O)c3ccccc3)c2C(N)=O)C1,-11,1,9,1,-1,5,x,x
COc1ccc(/C=C\c2onc(C)c2S(=O)(=O)N2CCC(C(=O)NCc3ccco3)CC2)cc1,-8,2,-6,-3,-34,50*,-1,-18
Cc1onc(-c2c(F)cccc2Cl)c1C(=O)N1CCN(c2ncc(Br)cn2)CC1,4,0,4,-4,-11,6,x,x
CCCCNC(=O)COC(=O)c1c2c(nc3ccccc13)/C(=C/c1cccs1)CC2,-5,0,33,-7,-12,38*,-12,-6
O=C(O)C1CCC(C(=O)O)SS1 (stereo unspecified),x,x,x,0,x,x,x,x
O=C(NCc1ccco1)c1ccc(N2CCOCC2)c([N+](=O)[O-])c1,-11,1,1,1,-1,4,x,x
O=C(NC(=S)NNC(=O)c1ccccc1O)c1ccc([N+](=O)[O-])cc1,-8,0,-1,7,-2,36*,-12,17
Cc1ccc(NC(=O)CN2C(=O)S/C(=C\C(=O)Nc3ccc(Cl)cc3)C2=O)cc1,-7,0,-5,-9,-14,41*,-1,1
CCN(CC)CCCNC(=O)Cn1cnc2sc(C)c(S(=O)(=O)N3CCC(C)CC3)c2c1=O,-9,0,-5,-4,8,-6,x,x
O=C(O)C1CCN(c2nc(-c3ccccc3)c3cc(Br)ccc3n2)CC1,20,5,5,3,-16,48*,69*,-12
Cc1nc(SCC(=O)Nc2ccccc2C(F)(F)F)c(C#N)c(C)c1CC(=O)c1ccc(Br)cc1,-8,0,7,x,-5,10,x,x
CCn1c2ccccc2c2c3ncc4cccn4c3ccc21,-10,5,-11,1,-19,44*,-7,50*
CCCCN(CCCC)c1ccc(C(=O)c2ccccc2C(=O)O)c(O)c1,8,2,22,17,-26,60*,76*,-14
c1ccc(C(c2ccccn2)c2ccccn2)cc1,-2,0,-9,3,-5,1,x,x
